Reference: ChEMBL document CHEMBL1123488, “Agents for the treatment of brain edema. 2. [(2,3,9,9a-Tetrahydro-3-oxo-9a-substituted-1H-fluoren-7-yl)oxy]+ ++alkanoi c acids and some of their analogues” (J Med Chem, 1986)
Where “and” joins values, the source holds several entries; their conditions need not be identical. Equal values may be shown once.

Key:
[1] = organism: Cavia porcellus; assay: Compound was tested for inhibition of potassium ion uptake in guinea pig cerebrocortical slices at concentration of (10e-8) M; format: functional
How it was run: (§1)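 Slices were incubated 60 min at 22 °C in 27 mM K+ medium with 5 mM HCO3- added for the last 40 min, with the compound present throughout. Slices were then filtered off, reweighed and homogenized (10% w/v) in 1 N perchloric acid. The supernatant was assayed for electrolytes, expressed as µmol/g initial wet weight. Two-tailed t-test versus 27 K + HCO3-.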

[2] = organism: Felis catus; assay: Compound was tested for inhibition of K+ ion uptake in cat cerebrocortical slices at concentration of (10e-12) M; format: functional; how it was run: as §1
[3] = organism: Rattus norvegicus; assay: Compound was tested for inhibition of HCO3- dependent swelling of rat cerebrocortical slices at concentration of (10e-4) M; format: functional
How it was run: (§2)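 Cerebrocortical slices were weighed and incubated in Warburg flasks at 22 °C in medium of KCl 27, NaCl 100, glucose 10 and KH2PO4 1.2 mmol/L (27 mM K+ HEPES). HCO3- (5 mM) was added from the side arm for the final 40 min, and the compound was present throughout the 60 min. Swelling = (final − initial wet weight)/initial wet weight × 100. Two-tailed t-test versus 27 K + HCO3-.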

[4] = organism: Felis catus; assay: Compound was tested for inhibition of HCO3- dependent swelling of cat cerebrocortical slices at concentration of (10e-8) M; format: functional; how it was run: as §2
[5] = organism: Felis catus; assay: Compound was tested for inhibition of HCO3- dependent swelling of cat cerebrocortical slices at concentration of (10e-10) M; format: functional; how it was run: as §2
[6] = organism: Felis catus; assay: Compound was tested for inhibition of sodium ion uptake in cat cerebrocortical slices at concentration of (10e-13) M; format: functional
[7] = test system: Felis catus; assay: In vivo activity in the acceleration-deceleration head injury assay at dose of 2.5 mg/kg; 8-19
[8] = organism: Rattus norvegicus; assay: Compound was tested for inhibition of chloride ion uptake in rat cerebrocortical slices at concentration of (10e-8) M; format: functional; how it was run: as §1
[9] = organism: Rattus norvegicus; assay: Compound was tested for inhibition of chloride ion uptake in rat cerebrocortical slices at concentration of (10e-4) M; format: functional; how it was run: as §1
[10] = organism: Cavia porcellus; assay: Compound was tested for inhibition of HCO3- dependent swelling of guinea pig cerebrocortical slices at concentration of (10e-6) M; format: functional; how it was run: as §2
[11] = organism: Cavia porcellus; assay: Compound was tested for inhibition of potassium ion uptake in guinea pig cerebrocortical slices at concentration of (10e-7) M; format: functional; how it was run: as §1
[12] = organism: Cavia porcellus; assay: Compound was tested for inhibition of potassium ion uptake in guinea pig cerebrocortical slices at concentration of (10e-6) M; format: functional; how it was run: as §1
[13] = organism: Cavia porcellus; assay: Compound was tested for inhibition of sodium ion uptake in guinea pig cerebrocortical slices at concentration of (10e-11) M; format: functional
[14] = organism: Cavia porcellus; assay: Compound was tested for inhibition of sodium ion uptake in guinea pig cerebrocortical slices at concentration of (10e-12) M; format: functional
[15] = organism: Rattus norvegicus; assay: Compound was tested for inhibition of sodium ion uptake in rat cerebrocortical slices at concentration of (10e-8) M; format: functional
[16] = organism: Cavia porcellus; assay: Compound was tested for inhibition of HCO3- dependent swelling of guinea pig cerebrocortical slices at concentration of (10e-11) M; format: functional; how it was run: as §2
[17] = test system: Felis catus; assay: In vivo activity in the acceleration-deceleration head injury assay at dose of 2.5 mg/kg; 5/21
[18] = organism: Felis catus; assay: Compound was tested for inhibition of K+ ion uptake in cat cerebrocortical slices at concentration of (10e-8) M; format: functional; how it was run: as §1
[19] = test system: Felis catus; assay: In vivo activity in the acceleration-deceleration head injury assay at dose of 10 mg/kg; 6/16
[20] = organism: Rattus norvegicus; assay: Compound was tested for inhibition of HCO3- dependent swelling of rat cerebrocortical slices at concentration of (10e-8) M; format: functional; how it was run: as §2
[21] = organism: Felis catus; assay: Compound was tested for inhibition of sodium ion uptake in cat cerebrocortical slices at concentration of (10e-8) M; format: functional
[22] = organism: Felis catus; assay: Compound was tested for inhibition of K+ ion uptake in cat cerebrocortical slices at concentration of (10e-11) M; format: functional; how it was run: as §1
[23] = organism: Cavia porcellus; assay: Compound was tested for inhibition of sodium ion uptake in guinea pig cerebrocortical slices at concentration of (10e-9) M; format: functional
[24] = organism: Rattus norvegicus; assay: Compound was tested for inhibition of chloride ion uptake in rat cerebrocortical slices at concentration of (10e-3) M; format: functional; how it was run: as §1
[25] = organism: Felis catus; assay: Compound was tested for inhibition of K+ ion uptake in cat cerebrocortical slices at concentration of (10e-13) M; format: functional; how it was run: as §1
[26] = organism: Cavia porcellus; assay: Compound was tested for inhibition of sodium ion uptake in guinea pig cerebrocortical slices at concentration of (10e-7) M; format: functional
[27] = organism: Cavia porcellus; assay: Compound was tested for inhibition of potassium ion uptake in guinea pig cerebrocortical slices at concentration of (10e-9) M; format: functional
[28] = organism: Cavia porcellus; assay: Compound was tested for inhibition of chloride ion uptake in guinea pig cerebrocortical slices at concentration of (10e-12) M; format: functional; how it was run: as §1
[29] = organism: Rattus norvegicus; assay: Compound was tested for inhibition of potassium ion uptake in rat cerebrocortical slices at concentration of (10e-4) M; format: functional
[30] = organism: Rattus norvegicus; assay: Compound was tested for inhibition of sodium ion uptake in rat cerebrocortical slices at concentration of (10e-6) M; format: functional
[31] = organism: Cavia porcellus; assay: Compound was tested for inhibition of chloride ion uptake in guinea pig cerebrocortical slices at concentration of (10e-8) M; format: functional; how it was run: as §1
[32] = organism: Felis catus; assay: Compound was tested for inhibition of chloride ion uptake in cat cerebrocortical slices at concentration of (10e-9) M; format: functional; how it was run: as §1
[33] = organism: Cavia porcellus; assay: Compound was tested for inhibition of chloride ion uptake in guinea pig cerebrocortical slices at concentration of (10e-11) M; format: functional; how it was run: as §1
[34] = organism: Rattus norvegicus; assay: Compound was tested for inhibition of chloride ion uptake in rat cerebrocortical slices at concentration of (10e-6) M; format: functional; how it was run: as §1
[35] = organism: Cavia porcellus; assay: Compound was tested for inhibition of potassium ion uptake in guinea pig cerebrocortical slices at concentration of (10e-12) M; format: functional; how it was run: as §1
[36] = organism: Felis catus; assay: Compound was tested for inhibition of HCO3- dependent swelling of cat cerebrocortical slices at concentration of (10e-11) M; format: functional; how it was run: as §2
[37] = organism: Felis catus; assay: Compound was tested for inhibition of K+ ion uptake in cat cerebrocortical slices at concentration of (10e-10) M; format: functional; how it was run: as §1
[38] = test system: Felis catus; assay: In vivo activity in the acceleration-deceleration head injury assay at dose of 5 mg/kg; 7/22
[39] = organism: Cavia porcellus; assay: Compound was tested for inhibition of HCO3- dependent swelling of guinea pig cerebrocortical slices at concentration of (10e-12) M; format: functional; how it was run: as §2
[40] = organism: Felis catus; assay: Compound was tested for inhibition of K+ ion uptake in cat cerebrocortical slices at concentration of (10e-9) M; format: functional; how it was run: as §1
[41] = organism: Rattus norvegicus; assay: Compound was tested for inhibition of potassium ion uptake in rat cerebrocortical slices at concentration of (10e-6) M; format: functional
[42] = organism: Felis catus; assay: Compound was tested for inhibition of HCO3- dependent swelling of cat cerebrocortical slices at concentration of (10e-9) M; format: functional; how it was run: as §2
[43] = test system: Rattus norvegicus; assay: In vivo activity in the acceleration-deceleration head injury assay at dose of 10 mg/kg; format: functional
How it was run: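 Cat acceleration-deceleration head injury model. Drug given intravenously 20 min after the acceleration-deceleration event, before the hypoxemia period. Animals were matched in pairs by sex and run together; one was randomly assigned to drug, the other served as control. Deaths were counted over 24 h after trauma, excluding animals dying during the procedure or hypoxemia. Mortality was compared by χ² analysis.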

Work on `CCCC12CCC(=O)C=C1c1c(cc(OCC(=O)O)c(Cl)c1Cl)C2` (single isomer, unassigned; (+)) yielded an Activity [1] of 90.8, an Activity [2] of 90.9 and a Swelling [3] of 22.8%. For the same compound, the Swelling [4] was 18.6%, the Swelling [5] was 19.5% and the Activity [6] was 107.3. It also gave a Deaths [7] of 8, an Activity [8] of 101.4 and an Activity [9] of 92.3. The Swelling [10] was 26.8%, the Activity [11] was 88.1 and the Activity [12] was 95. For the same compound, the Activity [13] was 103.4, the Activity [14] was 104.7 and the Activity [15] was 118.9. It also gave a Swelling [16] of 27.6%, a Deaths [17] of 5 and an Activity [18] of 83.8. The Deaths [19] was 6, the Swelling [20] was 20.9% and the Activity [21] was 87.2. It also gave an Activity [22] of 88.8, an Activity [23] of 110 and an Activity [24] of 106.3. It also gave an Activity [25] of 87.6, an Activity [26] of 125.4 and an Activity [27] of 95.9. The Activity [28] was 100.5, the Activity [29] was 73.7 and the Activity [30] was 127. It also gave an Activity [31] of 103.8, an Activity [32] of 89.3 and an Activity [33] of 94.8. The Activity [34] was 101.5, the Activity [35] was 87.7 and the Swelling [36] was 19.1%. For the same compound, the Activity [37] was 86.9, the Deaths [38] was 7 and the Swelling [39] was 30.9%. For the same compound, the Activity [40] was 86, the Activity [41] was 71.9 and the Swelling [42] was 18.3%. The Mortality [43] was 37.5% and 79%.
